Measurements taken from ChEMBL document CHEMBL4118202, “Chiral analogues of (+)-cyclazosin as potent α1B-adrenoceptor selective antagonist” (Bioorg Med Chem, 2018).

What was measured:
[1] = target: T1, Alpha-1B adrenergic receptor (Rattus norvegicus, UniProt P15823); test: Antagonist activity at alpha1B adrenergic receptor in Wistar rat spleen assessed as inhibition of phenylephrine-induced contraction incubated for 30 mins in presence of beta-adrenoceptor blocker propranolol hydrochloride; assay type: functional; conditions: read-out: pA2 (converted)
T1 sequence (P15823 whole entry): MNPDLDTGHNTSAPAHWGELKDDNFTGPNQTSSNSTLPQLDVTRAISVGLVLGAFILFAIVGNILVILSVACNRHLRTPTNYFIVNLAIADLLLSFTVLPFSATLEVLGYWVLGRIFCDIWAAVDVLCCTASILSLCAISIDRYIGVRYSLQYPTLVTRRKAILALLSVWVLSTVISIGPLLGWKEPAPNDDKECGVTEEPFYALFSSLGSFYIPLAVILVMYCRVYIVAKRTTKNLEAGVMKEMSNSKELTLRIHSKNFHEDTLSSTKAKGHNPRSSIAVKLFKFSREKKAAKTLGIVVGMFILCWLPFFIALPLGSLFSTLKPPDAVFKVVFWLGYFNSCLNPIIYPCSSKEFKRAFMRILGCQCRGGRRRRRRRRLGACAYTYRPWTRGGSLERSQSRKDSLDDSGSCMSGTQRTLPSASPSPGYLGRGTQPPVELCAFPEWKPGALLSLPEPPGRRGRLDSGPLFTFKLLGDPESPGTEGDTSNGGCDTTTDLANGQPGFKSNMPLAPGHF
Outline: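 Spleen bisected longitudinally into strips in Krebs with propranolol 4 μM, held at 1 g and equilibrated 2 h. Two isometric cumulative phenylephrine curves, each followed by 30 min washing. Third curve after 30 min vehicle or antagonist. Potency as pA2 (Schild) or pKB at one concentration (van Rossum). Responses as % of control maximum; n ≥ 4.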

[2] = species: Homo sapiens; test: Selectivity ratio of compound effect for alpha1B adrenergic receptor (unknown origin) to compound effect for alpha1A adrenergic receptor (unknown origin)
[3] = species: Homo sapiens; test: Selectivity ratio of compound effect for alpha1B adrenergic receptor (unknown origin) to compound effect for alpha1D adrenergic receptor (unknown origin)
[4] = target: T2, Alpha-1D adrenergic receptor (Rattus norvegicus) (UniProt P23944); test: Antagonist activity at alpha1D adrenergic receptor in Wistar rat thoracic aorta assessed as inhibition of noradrenaline-induced contraction measured after 30 mins in presence of cocaine hydrochloride and beta-adrenoceptor blocker propranolol hydrochloride; assay type: functional
T2 sequence (whole entry): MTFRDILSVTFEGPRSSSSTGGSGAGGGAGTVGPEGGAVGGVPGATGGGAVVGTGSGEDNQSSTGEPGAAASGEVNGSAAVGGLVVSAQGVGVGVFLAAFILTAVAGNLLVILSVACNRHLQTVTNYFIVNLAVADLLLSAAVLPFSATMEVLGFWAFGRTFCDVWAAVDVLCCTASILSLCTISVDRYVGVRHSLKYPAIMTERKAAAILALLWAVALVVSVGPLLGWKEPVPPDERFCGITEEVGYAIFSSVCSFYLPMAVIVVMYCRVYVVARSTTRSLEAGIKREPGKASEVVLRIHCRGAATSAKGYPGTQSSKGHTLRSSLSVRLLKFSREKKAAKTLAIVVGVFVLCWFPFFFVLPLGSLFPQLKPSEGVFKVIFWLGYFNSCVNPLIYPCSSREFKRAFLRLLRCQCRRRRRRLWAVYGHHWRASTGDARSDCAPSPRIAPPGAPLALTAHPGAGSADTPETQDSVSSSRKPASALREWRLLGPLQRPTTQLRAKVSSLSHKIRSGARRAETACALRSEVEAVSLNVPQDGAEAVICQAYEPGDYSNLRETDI
Outline: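 Helical thoracic aorta strips, endothelium removed (checked by loss of acetylcholine relaxation), in Krebs at 1 g, equilibrated ≥2 h. Isometric cumulative noradrenaline curves at 1 h intervals; the second served as control, the third followed 30 min antagonist.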

[5] = species: Homo sapiens; test: Selectivity ratio of compound effect for alpha1D adrenergic receptor (unknown origin) to compound effect for alpha1A adrenergic receptor (unknown origin)
[6] = target: T3, Alpha-1B adrenergic receptor (Homo sapiens, UniProt P35368); test: Binding affinity to alpha1B adrenergic receptor (unknown origin)
T3 sequence (P35368 whole entry): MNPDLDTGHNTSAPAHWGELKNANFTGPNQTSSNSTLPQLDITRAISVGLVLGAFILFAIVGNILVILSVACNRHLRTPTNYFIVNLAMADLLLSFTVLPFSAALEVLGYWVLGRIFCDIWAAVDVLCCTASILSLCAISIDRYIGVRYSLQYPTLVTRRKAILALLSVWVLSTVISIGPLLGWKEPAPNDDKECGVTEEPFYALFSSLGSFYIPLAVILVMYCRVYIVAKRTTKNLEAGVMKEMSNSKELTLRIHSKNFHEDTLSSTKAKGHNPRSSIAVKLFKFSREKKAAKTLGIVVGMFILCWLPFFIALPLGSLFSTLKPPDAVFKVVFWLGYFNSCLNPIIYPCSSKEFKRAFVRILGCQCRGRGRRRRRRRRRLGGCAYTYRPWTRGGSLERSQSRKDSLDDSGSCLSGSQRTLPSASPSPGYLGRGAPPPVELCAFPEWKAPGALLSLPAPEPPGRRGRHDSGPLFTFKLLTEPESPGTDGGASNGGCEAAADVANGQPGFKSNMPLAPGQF

[7] = target: T4, Alpha-1A adrenergic receptor (Homo sapiens, UniProt P35348); test: Binding affinity to alpha1A adrenergic receptor (unknown origin)
T4 sequence (P35348 whole entry): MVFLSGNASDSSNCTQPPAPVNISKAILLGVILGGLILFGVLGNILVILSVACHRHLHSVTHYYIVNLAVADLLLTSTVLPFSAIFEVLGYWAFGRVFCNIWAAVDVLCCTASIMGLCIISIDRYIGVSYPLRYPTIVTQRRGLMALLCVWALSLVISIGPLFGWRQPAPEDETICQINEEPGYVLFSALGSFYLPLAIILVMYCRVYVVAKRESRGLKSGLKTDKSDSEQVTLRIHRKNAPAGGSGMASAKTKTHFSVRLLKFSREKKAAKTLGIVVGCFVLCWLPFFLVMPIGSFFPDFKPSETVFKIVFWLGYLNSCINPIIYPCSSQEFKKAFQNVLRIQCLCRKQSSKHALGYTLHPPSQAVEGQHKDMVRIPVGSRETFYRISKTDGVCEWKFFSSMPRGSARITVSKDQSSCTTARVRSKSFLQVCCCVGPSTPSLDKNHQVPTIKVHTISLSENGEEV

Row | SMILES | Kb [1] | pKb [4] | further results
1 | CCCN(CCC)c1nc(N2CCN(C(=O)c3ccco3)[C@H]3CCCC[C@H]32)nc2cc(OC)c(OC)cc12 |  | 6.22 | 
2 | COc1cc2nc(N3CCN(C(=O)COc4c(OC)cccc4C(C)C)[C@H]4CCCC[C@H]43)nc(N)c2cc1OC | 191 nM |  | 

More lines, main results first:

Row | Kb [1] | pKb [4] | SMILES | further results
3 | 1.82 nM |  | COc1cc2nc(N3CCN(C(=O)OCc4ccccc4)[C@@H]4CCCC[C@@H]43)nc(N)c2cc1OC | 
4 | 3.02 nM |  | COc1cc2nc(N3CCN(C(C)=O)[C@H]4CCCC[C@H]43)nc(N)c2cc1OC | 
5 |  | 7.1 | COc1cc2nc(N3CCN(C(=O)C4COc5ccccc5O4)[C@H]4CCCC[C@H]43)nc(N)c2cc1OC (single isomer, unassigned; (-)) [CYCLODOXAZOSIN] | Selectivity ratio [2]: 2; Selectivity ratio [3]: 3; Selectivity ratio [5]: 1; Ki [6]: 1.41 nM; Ki [7]: 3.39 nM
6 | 0.617 nM |  | COc1cc2nc(N3CCN(C(C)=O)[C@@H]4CCCC[C@@H]43)nc(N)c2cc1OC | 
